Source: ChEMBL document CHEMBL4334468, “Exploring Mitochondria-Mediated Intrinsic Apoptosis by New Phytochemical Entities: An Explicit Observation of Cytochrome c Dynamics on Lung and Melanoma Cancer Cells” (J Med Chem, 2019)
Activity calls are given as the source filed them. The rule behind the calls is not given here.

Experiments:
Format in all cases: functional, cell-based
A549 [1] = assay: Induction of apoptosis in human A549 cells assessed as increase in caspase-3 levels at 1 uM incubated for 12 hrs by spectrofluorometry
A549 [2] = assay: Induction of apoptosis in human A549 cells assessed as cytochrome-c release after 6 to 8 hrs by Raman spectral imaging analysis
A-375 [3] = assay: Induction of apoptosis in human A375 cells assessed as increase in caspase-2 levels at 1 uM incubated for 12 hrs by spectrofluorometry
A549 [4] = assay: Induction of GSH depletion in human A549 cells by fluorimetry
A-375 [5] = assay: Cytotoxicity in human A375 cells assessed as reduction in cell viability incubated for 48 hrs by MTT assay; settings: Homo sapiens, A-375, 48 h; read-out: IC50
In short: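 MTT viability assay on A375 melanoma, A549 lung adenocarcinoma and WI-38 normal lung fibroblast cells after 24 and 48 h treatment. IC50 values are in µM, expressed as mean ± SD.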

COc1cc(C2Oc3cc(-c4cc(=O)c5c(O)cc(O)cc5o4)ccc3OC2/C=C2\C(=O)ON=C2c2ccc(Cl)cc2)ccc1O (stereo not given)
Activity (A549 [1]): Active
Activity (A549 [2]): Active
Activity (A-375 [3]): Active
Activity (A549 [4]): Active
IC50 (A-375 [5]): 940 nM
